In ChEMBL document CHEMBL2203235, “Optimization of a natural product-based class of γ-secretase modulators” (J Med Chem, 2012):

What was measured:
[1] = system: Liver microsomes; assay: Metabolic stability in human liver microsomes at 1 uM after 60 mins by LC/MS/MS analysis; settings: 1 h
[2] = Modulation of gamma secretase in CHO-2B7 cells assessed as reduction in amyloid beta 40 level after 5 hrs by MSD ELISA; format: cell-based; settings: Cricetulus griseus, CHO-2B7, 5 h
[3] = Metabolic stability in human liver microsomes assessed as compound remaining at 1 uM at 60 mins by LC/MS/MS analysis in absence of NADPH; format: ADME, Microsome; settings: liver microsomes, read-out: Stability
Outline: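 Human liver microsomes were run without NADPH as a qualitative read of susceptibility to enzymatic hydrolysis. The read-out was percent parent remaining at 60 min.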

[4] = Modulation of gamma secretase in CHO-2B7 cells assessed as reduction in amyloid beta 42 level after 5 hrs by MSD ELISA; format: cell-based; settings: Cricetulus griseus, CHO-2B7, 5 h
[5] = system: CHO-2B7; assay: Modulation of gamma secretase in CHO-2B7 cells assessed as reduction in amyloid beta 40 level at 20 uM after 5 hrs by MSD ELISA; format: cell-based; parameters: scale not given: the % may be the effect or the level left; settings: Cricetulus griseus

Row | Stability [1] | Structure (SMILES) | IC50 [2] | remaining at 1 h, 1 µM [3] | IC50 [4] | Activity [5]
1 | Stable | CC(C)[C@@H](OC(=O)N1CCC1)[C@H]1C[C@@H](C)[C@H]2[C@H](O1)[C@H](O)[C@@]1(C)[C@@H]3CC[C@H]4C(C)(C)[C@@H](O[C@H]5CN(C(=O)CNS(=O)(=O)C(F)(F)F)CCO5)CC[C@@]45C[C@@]35CC[C@]21C | – | – | 1300 nM | 49%
2 | Stable | CCO[C@@H]([C@H]1C[C@@H](C)[C@H]2[C@H](O1)[C@H](O)[C@@]1(C)[C@@H]3CC[C@H]4C(C)(C)[C@@H](OC(=O)NCCNS(=O)(=O)C(F)(F)F)CC[C@@]45C[C@@]35CC[C@]21C)C(C)(C)O | – | – | 710 nM | 13%
3 | Stable | CC(C)[C@@H](OC(=O)N1CCC1)[C@H]1C[C@@H](C)[C@H]2[C@H](O1)[C@H](O)[C@@]1(C)[C@@H]3CC[C@H]4C(C)(C)[C@@H](OC(=O)N5CCC(F)(F)CC5)CC[C@@]45C[C@@]35CC[C@]21C | – | – | 9100 nM | 12%
4 | – | CC(=O)O[C@@H]([C@H]1C[C@@H](C)[C@H]2[C@H](O1)[C@H](O)[C@@]1(C)[C@@H]3CC[C@H]4C(C)(C)[C@@H](OC(N)=O)CC[C@@]45C[C@@]35CC[C@]21C)C(C)(C)O | – | – | 200 nM | 37%
5 | – | CC(C)O[C@@H]([C@H]1C[C@@H](C)[C@H]2[C@H](O1)[C@H](O)[C@@]1(C)[C@@H]3CC[C@H]4C(C)(C)[C@@H](O[C@H]5CN(C6COC6)CCO5)CC[C@@]45C[C@@]35CC[C@]21C)C(C)(C)O | 2800 nM | 105% | 440 nM | –
6 | – | C=C(C)CO[C@@H]([C@H]1C[C@@H](C)[C@H]2[C@H](O1)[C@H](O)[C@@]1(C)[C@@H]3CC[C@H]4C(C)(C)[C@@H](O[C@H]5CN(C6COC6)CCO5)CC[C@@]45C[C@@]35CC[C@]21C)C(C)(C)O | 11000 nM | 84% | 340 nM | –
7 | Stable | CCO[C@@H]([C@H]1C[C@@H](C)[C@H]2[C@H](O1)[C@H](O)[C@@]1(C)[C@@H]3CC[C@H]4C(C)(C)[C@@H](OC(=O)N5CCNC(C(F)(F)F)C5)CC[C@@]45C[C@@]35CC[C@]21C)C(C)(C)O (stereo partly specified) | – | – | 390 nM | 31%
8 | – | CNC(=O)OC[C@H]1C[C@@H](C)[C@H]2[C@H](O1)[C@H](O)[C@@]1(C)[C@@H]3CC[C@H]4C(C)(C)[C@@H](O[C@H]5CN(C(=O)CC6CC6)CCO5)CC[C@@]45C[C@@]35CC[C@]21C | 81000 nM | 81% | 350 nM | –
9 | Stable | CC(C)[C@@H](OC(=O)N1CCC1)[C@H]1C[C@@H](C)[C@H]2[C@H](O1)[C@H](O)[C@@]1(C)[C@@H]3CC[C@H]4C(C)(C)[C@@H](OC(=O)NC5CCOCC5)CC[C@@]45C[C@@]35CC[C@]21C | – | – | 3000 nM | 27%
10 | – | CC(=O)O[C@H](C(C)C)[C@H]1C[C@@H](C)[C@H]2[C@H](O1)[C@H](O)[C@@]1(C)[C@@H]3CC[C@H]4C(C)(C)[C@@H](O)CC[C@@]45C[C@@]35CC[C@]21C | 7500 nM | 0% | 780 nM | –
11 | – | CC(=O)O[C@@H]([C@H]1C[C@@H](C)[C@H]2[C@H](O1)[C@H](O)[C@@]1(C)[C@@H]3CC[C@H]4C(C)(C)[C@@H](OC(=O)N5CCOCC5)CC[C@@]45C[C@@]35CC[C@]21C)C(C)(C)O | 14000 nM | 2% | 310 nM | –
12 | – | C[C@@H]1C[C@H](COC(N)=O)O[C@H]2[C@H]1[C@@]1(C)CC[C@@]34C[C@@]35CC[C@H](O[C@H]3CN(C(=O)CC6CC6)CCO3)C(C)(C)[C@@H]5CC[C@H]4[C@]1(C)[C@H]2O | 35000 nM | 77% | 840 nM | –
13 | – | CC(C)[C@@H](OC(=O)N(C)C)[C@H]1C[C@@H](C)[C@H]2[C@H](O1)[C@H](O)[C@@]1(C)[C@@H]3CC[C@H]4C(C)(C)[C@@H](OC(=O)NC5CNC5)CC[C@@]45C[C@@]35CC[C@]21C | 9500 nM | 113% | 300 nM | –
14 | – | CNC(=O)O[C@H](C(C)C)[C@H]1C[C@@H](C)[C@H]2[C@H](O1)[C@H](O)[C@@]1(C)[C@@H]3CC[C@H]4C(C)(C)[C@@H](O[C@H]5CNCCO5)CC[C@@]45C[C@@]35CC[C@]21C | 4300 nM | 95% | 480 nM | –
15 | – | CC(C)[C@@H](OC(N)=O)[C@H]1C[C@@H](C)[C@H]2[C@H](O1)[C@H](O)[C@@]1(C)[C@@H]3CC[C@H]4C(C)(C)[C@@H](OC(N)=O)CC[C@@]45C[C@@]35CC[C@]21C | 1200 nM | 103% | 700 nM | –
16 | – | CC(C)[C@@H](OC(=O)N(C)C)[C@H]1C[C@@H](C)[C@H]2[C@H](O1)[C@H](O)[C@@]1(C)[C@@H]3CC[C@H]4C(C)(C)[C@@H](O)CC[C@@]45C[C@@]35CC[C@]21C | 10000 nM | 81% | 1000 nM | –
17 | – | CNC(=O)O[C@H](C(C)C)[C@H]1C[C@@H](C)[C@H]2[C@H](O1)[C@H](O)[C@@]1(C)[C@@H]3CC[C@H]4C(C)(C)[C@@H](OC(=O)NC5CNC5)CC[C@@]45C[C@@]35CC[C@]21C | 5000 nM | 110% | 120 nM | –
18 | – | CC(=O)O[C@@H]([C@H]1C[C@@H](C)[C@H]2[C@H](O1)[C@H](O)[C@@]1(C)[C@@H]3CC[C@H]4C(C)(C)[C@@H](OC(=O)N5CCC5)CC[C@@]45C[C@@]35CC[C@]21C)C(C)(C)O | 15000 nM | 17% | 510 nM | –
19 | – | CCO[C@@H]([C@H]1C[C@@H](C)[C@H]2[C@H](O1)[C@H](O)[C@@]1(C)[C@@H]3CC[C@H]4C(C)(C)[C@@H](OC(=O)N5CCOCC5)CC[C@@]45C[C@@]35CC[C@]21C)C(C)(C)O | 2000 nM | 77% | 220 nM | –
20 | – | CNC(=O)O[C@H](C(C)C)[C@H]1C[C@@H](C)[C@H]2[C@H](O1)[C@H](O)[C@@]1(C)[C@@H]3CC[C@H]4C(C)(C)[C@@H](O)CC[C@@]45C[C@@]35CC[C@]21C | 8500 nM | 96% | 890 nM | –

Row | Structure (SMILES) | Stability [1] | IC50 [2] | remaining at 1 h, 1 µM [3] | IC50 [4] | Activity [5]
21 | CC(C)[C@@H](OC(=O)N1CCC1)[C@H]1C[C@@H](C)[C@H]2[C@H](O1)[C@H](O)[C@@]1(C)[C@@H]3CC[C@H]4C(C)(C)[C@@H](OC(=O)N5CCOCC5)CC[C@@]45C[C@@]35CC[C@]21C | Stable | 11000 nM | 104% | 360 nM | –
22 | CCO[C@@H]([C@H]1C[C@@H](C)[C@H]2[C@H](O1)[C@H](O)[C@@]1(C)[C@@H]3CC[C@H]4C(C)(C)[C@@H](OC(=O)NC5CNC5)CC[C@@]45C[C@@]35CC[C@]21C)C(C)(C)O | Stable | 1900 nM | 92% | 53 nM | –
23 | CCO[C@@H]([C@H]1C[C@@H](C)[C@H]2[C@H](O1)[C@H](O)[C@@]1(C)[C@@H]3CC[C@H]4C(C)(C)[C@@H](OC(N)=O)CC[C@@]45C[C@@]35CC[C@]21C)C(C)(C)O | Stable | 3900 nM | 116% | 210 nM | –
